According to article PMC6396318 (Journal of the American Chemical Society, 2019):
Like-named read-outs stand apart in the source and are kept apart here. Marks after values point to notes of the source that are not given here.

Key:
[1] = Indiscriminate thiol reactivity assay with GSH; format: physicochemical; conditions: 23 h incubation with 5 mM GSH at 37 °C, LC–MS UV trace
Method in brief: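 Test compound was incubated with 5 mM GSH in buffer at 37 °C for 23 h. Adduct formation was quantified from the LC–MS UV trace.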

[2] = Indiscriminate thiol reactivity assay with cysteine; format: physicochemical; conditions: for Cysteine adduct formation: incubated with cysteine for 23 h, LC–MS; for Cysteine adduct pH 5.5 / Cysteine adduct pH 7.5 / Cysteine adduct pH 8.0: 23 h incubation with 10 mM cysteine at 37 °C, LC–MS UV trace
Method in brief: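 Test compound was incubated with 10 mM cysteine in buffer at pH 5.5, 7.5 or 8.0 for 23 h at 37 °C. Cysteine adduct formation was quantified from the LC–MS UV trace.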

hCatK [3] = biological target: T1, hCatK (Homo sapiens, UniProt P43235); assay: Kinetic evaluation of covalent inhibitors; format: biochemical
T1 sequence (P43235 115-329): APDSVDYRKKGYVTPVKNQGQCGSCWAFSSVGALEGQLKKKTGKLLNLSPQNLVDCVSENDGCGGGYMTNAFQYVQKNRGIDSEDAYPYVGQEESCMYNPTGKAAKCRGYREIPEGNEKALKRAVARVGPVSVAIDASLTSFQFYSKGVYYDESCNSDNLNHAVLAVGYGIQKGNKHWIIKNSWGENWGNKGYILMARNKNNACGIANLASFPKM
Method in brief: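 Recombinant hCatK (100 pM) was used with 4 μM Z-FR-AMC at 26 °C. The reaction was started by adding enzyme to substrate plus test compound. Progress curves of substrate hydrolysis were fitted to derive kinetic constants. Values are mean ± SD of one representative experiment measured in triplicate.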

CatK [4] = biological target: T2, CatK (Homo sapiens, UniProt P43235); assay: Cathepsin K activity in osteoclast lysates; format: cell-based; conditions: lysates treated with BMV109; increase with ODN ascribed to displacement by probe
T2 sequence (P43235 115-329): T1 sequence (P43235 115-329)

human osteoclasts (OCs) [5] = assay: Bone resorption by osteoclasts cultured on cortical bone slices; format: cell-based
Method in brief: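 Human CD14+ monocytes were seeded on bone slices, with M-CSF added on day 0 and RANKL on day 3 to drive osteoclast maturation. Medium containing test compound or DMSO was refreshed on days 7, 10, 13 and 16. On day 21 the cells were washed off and lysed. Resorption pits (trenches vs pits) were stained with Coomassie Brilliant Blue, and total resorption area was quantified.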

[6] = cited from earlier work
hCatK [7] = biological target: T1, hCatK; assay: In vitro inhibition assay, fluorogenic substrate; format: biochemical
Method in brief: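 Fluorogenic substrate was then added and proteolytic activity read. Values are mean ± SD of one representative experiment measured in triplicate. Selectivity was taken from IC50 values across these proteases.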

CatK [8] = conditions: 100 nM; cited from earlier work
hCatK [9] = biological target: T1, hCatK; assay: Reversibility of inhibition; format: biochemical; conditions: 300-fold dilution into Z-FR-AMC
Method in brief: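 Jump dilution: recombinant hCatK was preincubated with test compound at high concentration to fully occupy the active site. The mixture was then diluted 300-fold into Z-FR-AMC solution. Progress curves of hCatK activity were recorded to detect recovery of substrate hydrolysis. E-64 served as control.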

human osteoclasts (OCs) [10] = assay: TRAcP staining and counting of mature OCs on plastic; format: cell-based; conditions: highest concentrations
[11] = cited from earlier work; remark: listed apart in the source
rodentCatK = conditions: mice and rats; cited from earlier work
[12] = 100 pM hCatK, 4 μM Z-FR-AMC, 26 °C, reversible covalent

## CC#CC(=O)N1CCC[C@H]1c1nc(-c2ccc(C(=O)Nc3ccccn3)cc2)c2c(N)nccn12 [Acalabrutinib]
[1]
  GSH adduct pH 7.5: 95%
[2]
  Cysteine adduct formation: observed
  Cysteine adduct pH 5.5: 19%
  Cysteine adduct pH 7.5: 98%
  Cysteine adduct pH 8.0: 97%

## CN(C)C/C=C/C(=O)Nc1cc2c(Nc3ccc(F)c(Cl)c3)ncnc2cc1O[C@H]1CCOC1 [Afatinib]
[1]
  GSH adduct pH 7.5: 94%
[2]
  Cysteine adduct formation: adduct formation that increases upon increasing the pH of the buffer
  Cysteine adduct pH 5.5: 92%
  Cysteine adduct pH 7.5: 98%
  Cysteine adduct pH 8.0: 95%

## CC(C)C[C@H](NC(=O)[C@H]1O[C@@H]1C(=O)O)C(=O)NCCCCN=C(N)N [Compound E-64, E-64]
hCatK [3]; 100 pM hCatK, 4 μM Z-FR-AMC, 26 °C, irreversible covalent, mean ± SD
  Ki: 11 ± 1.6 nM
[1]
  GSH adduct pH 7.5: 64%
[2]
  Cysteine adduct formation: adduct formation that increases upon increasing the pH of the buffer
  Cysteine adduct pH 5.5: <1%
  Cysteine adduct pH 7.5: 68%
  Cysteine adduct pH 8.0: 79%

## C=CC(=O)N1CCC[C@@H](n2nc(-c3ccc(Oc4ccccc4)cc3)c3c(N)ncnc32)C1 [Ibrutinib]
[1]
  GSH adduct pH 7.5: 91%
[2]
  Cysteine adduct formation: adduct formation that increases upon increasing the pH of the buffer
  Cysteine adduct pH 5.5: 9%
  Cysteine adduct pH 7.5: 99%
  Cysteine adduct pH 8.0: 96%

## CC(C)(F)C[C@H](N[C@@H](c1ccc(-c2ccc(S(C)(=O)=O)cc2)cc1)C(F)(F)F)C(=O)NC1(C#N)CC1 [ODN, odanacatib]
hCatK [3]
  Ki: 3.8 ± 2.7 nM
hCatK [3]; [12]
  k5 (rate of covalent bond formation): 0.12 ± 0.026 min⁻¹
  k6 (rate of covalent bond dissociation): 0.033 ± 0.0077 min⁻¹
CatK [4]
  Mature CatK activity in OC lysates (BMV109 labeling): strong increase of mature CatK activity
[1]
  GSH adduct pH 7.5: 0%^b
Human osteoclasts (OCs) [5]; 3 nM, 21 days culture, Coomassie staining
  Bone resorption morphology at 3 nM: deep trenches
Human osteoclasts (OCs) [5]; 15 nM, 21 days culture, Coomassie staining
  Bone resorption morphology at 15 nM: shallow pits
Human osteoclasts (OCs) [5]; 21 days culture on bone slices
  Effective dose / concentrations inhibiting bone resorption: around 15 nM
[6]
  Side effects in phase III clinical trials: increased stroke risks and cardiovascular events
hCatK [7]
  IC50: < 1 nM
hCatK [7]; from IC50 values of Table 2
  Selectivity for CatK over related human cathepsins: selective for hCatK
CatK [8]
  CatK expression upon ODN treatment: significant increase in CatK expression
  Number of OCs upon ODN treatment: without an increase in the number of OCs
hCatK [9]
  Reversibility of hCatK inhibition: (fast) reversible inhibitor
[2]
  Cysteine adduct formation: adduct formation that increases upon increasing the pH of the buffer
  Cysteine adduct pH 5.5: <1%
  Cysteine adduct pH 7.5: 17%
  Cysteine adduct pH 8.0: 48%
Human osteoclasts (OCs) [10]
  Number of OCs cultured on plastic: increase in the number of OCs
[11]
  half-life: 66 to 93 h
rodentCatK
  Reduction of apparent potency on rodentCatK compared to humanCatK: up to 182 fold
